FLuc act counter = affects firefly luciferase, flagging false hits in luciferase stimulation screens | P08659 | ATPlite luciferase biochemical, luminescence, 10 min; 0 = ATP-free wells, 1 = DMSO control | activation factor at 10 µM | 200,000 tested, under 10 active;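 active means luciferase activation factor, scaled between plate controls, of at least 2 with compound at 10 µM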
Target sequence (P08659 whole entry, looked up): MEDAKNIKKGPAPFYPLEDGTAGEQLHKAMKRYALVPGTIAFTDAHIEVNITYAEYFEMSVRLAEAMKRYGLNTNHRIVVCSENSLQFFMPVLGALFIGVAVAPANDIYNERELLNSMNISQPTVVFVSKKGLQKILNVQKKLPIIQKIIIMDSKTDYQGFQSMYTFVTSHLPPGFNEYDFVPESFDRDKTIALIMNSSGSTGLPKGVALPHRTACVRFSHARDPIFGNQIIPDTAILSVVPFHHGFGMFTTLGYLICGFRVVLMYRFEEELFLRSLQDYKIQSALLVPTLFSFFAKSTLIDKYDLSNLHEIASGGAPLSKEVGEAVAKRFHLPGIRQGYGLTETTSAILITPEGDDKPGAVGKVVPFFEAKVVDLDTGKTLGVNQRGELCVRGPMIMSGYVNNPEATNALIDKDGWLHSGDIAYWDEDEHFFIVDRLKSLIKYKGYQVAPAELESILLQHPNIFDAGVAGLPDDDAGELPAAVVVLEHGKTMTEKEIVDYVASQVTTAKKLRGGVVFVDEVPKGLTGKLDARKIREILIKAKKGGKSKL
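System: luciferase plus luciferin reagent, cell-free; medium: PBS as buffer for the ATP substrate; dosing: test compounds dosed from 2 mM stocks in 100% DMSO; timing: 10 min post-reagent at room temperature; measured by: luminescence measurement of luciferase light output; evaluation: luciferase activation, seen as luminescence increase over controls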
FLuc inhib CS = counter-screen for luciferase assay inhibitors: firefly luciferase inhibition | P08659 | ATPLite firefly luciferase biochemical luminescence, 10 min | inhibition, % at 10 µM | 1.5% of 200,000 active;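 active means inhibition above about 50% when tested at 10 µM, limit read from the data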
PPC-1+TRAIL kill = kills PPC-1 cancer cells in the presence of TRAIL; cell killing (% activity), % at 4 µM or 5 µM; 0.41% of 220,000 active; PPC-1 cells + TRAIL, ATPLite viability luminescence;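 active means cell killing above 50% in the first pass at 4 µM, then a duplicate retest at 5 µM averaging 50% or more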;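 further: plate controls were cells with TRAIL plus DMSO for no effect and medium-only wells lacking cells for full effect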
TRAIL sens C8 = caspase-8 TRAIL sensitization; 1% of 360,000 active; inhibition (viability loss, TRAIL sensitization), % at 10 µM; NB7+C8 cells + TRAIL, ATPlite viability luminescence;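 active means compounds causing at least 50% loss of cell viability in the single-dose screen, relative to plate controls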
PPC-1 tox = PPC-1 cell cytotoxicity; cytotoxicity, % at 5 µM; AID 1447; shares compounds with PPC-1+TRAIL kill; 50% of 1,200 active; PPC-1 viability, ATPlite luminescence, overnight;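 active means reconfirmed compounds whose average cytotoxicity reaches 50% or more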;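 further: 0% = DMSO-treated cells and 100% = wells holding medium but no cells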
The depositor's hits bear a star; x = not tested or not shown. A selection: hits, their analogues and other compounds. The true share with any hit is near 1.5%.

SMILES | FLuc act counter | FLuc inhib CS | PPC-1+TRAIL kill | TRAIL sens C8 | PPC-1 tox
COc1ccc(S(=O)(=O)N(C)CC(=O)N2CCC(C(N)=O)CC2)cc1 | 1.1 | -7 | 6 | -10 | 12
CC(=O)Nc1ccc(S(=O)(=O)O)c(OC(C)=O)c1 | x | x | x | 4 | x
Cc1cc(/C=C2/C(=N)N3C(=NC2=O)SN=C3S(C)(=O)=O)c(C)n1-c1ccccc1F | 0.1 | 93* | 68* | 85* | 70*
C(=N\Nc1ccc2ccccc2n1)/c1ccc2c(c1)OCCO2 | 0.1 | 93* | 71* | 81* | 75*
COc1ccccc1C1=NN(C2=NN=C(N)Cc3ncnn32)C(O)(C(F)(F)F)C1 (configuration not stated) | 1.1 | -5 | -13 | -3 | x
CN(C)CCNC(=O)c1ccccc1-c1cc2ccccc2c(=O)o1 | x | x | x | 11 | x
CC(=O)c1sc(NC(=O)c2cccc(N3C(=O)CCC3=O)c2)nc1-c1ccccc1 | x | x | x | 18 | x
CN1C2C=C3C(C#N)=C(N)C(C#N)(C#N)[C@@H](c4cccs4)C3C1CC2 (some centres not stated) | 1 | -2 | 17 | -6 | 6
COc1cc(N)ccc1NC(=O)c1cccs1 | 1 | 2 | -1 | 1 | 4
CCCn1c(NC(=O)C2CCN(S(=O)(=O)c3cccs3)CC2)nc2ccccc21 | 1.1 | -7 | 11 | 34 | 10
CCCn1c(NC(=O)c2ccccc2)nc2ccccc21 | 1 | -4 | 10 | 13 | 8
Cc1ccc(C#CC[N+]2(CC#Cc3ccc(C)cc3)CCCCC2)cc1 | 1.1 | -8 | 15 | 34 | 20
O=C(Nc1ccc(N2CCCC2=O)cc1)c1cccc(F)c1 | 0.6 | 44 | 24 | 30 | x
CCc1c(C)nc(Nc2nc(C)c3ccc(OC)cc3n2)[nH]c1=O | 1 | 1 | -7 | 4 | x
O=C(N/N=C1/CC2C=CCC12)c1ccco1 (configuration not stated) | 1 | 0 | 12 | -4 | x
O=C(COC(=O)c1n[nH]c(=O)c2ccccc12)Nc1ccccc1 | x | x | x | 19 | x
Oc1ccccc1N=N/C(=N/Nc1ccccc1O)c1ccccc1 | x | x | x | -12 | x
Cc1c(NC(=O)c2cc(-c3ccccc3)nc3ccccc23)c(=O)n(-c2ccccc2)n1C | x | x | x | -1 | x
CC(=O)Nc1cccc(-c2csc(Nc3ncccn3)n2)c1 | 0.6 | 40 | 40 | x | x
COC(=O)c1ccccc1NC(=O)Cn1c(=O)oc2ccc(Cl)cc21 | 1 | -5 | 7 | -3 | 4
CCCOc1ccc(C2(C(=O)O)CCCC2)cc1 | 1.1 | -7 | 11 | -10 | 13
Cc1cccc(NC(=O)COc2coc(CN3CCN(c4ccccc4)CC3)cc2=O)c1 | x | x | x | 31 | x
Cc1nc(N)nc(N)c1/C=C/C(C)(C)c1ccc(Cl)cc1 | 1 | -1 | 51* | 76* | 48
c1ccc(-c2noc(-c3ccc4c(c3)OCO4)n2)nc1 | 0.1 | 94* | 87* | 85* | 88*
COCCN1CCN(c2cc(-c3ccccc3)nc3cc(-c4cccc(F)c4)nn23)CC1 | 1.1 | -9 | 14 | 41 | 6
SMILES | FLuc act counter | FLuc inhib CS | PPC-1+TRAIL kill | TRAIL sens C8 | PPC-1 tox
Cc1ccc(NC(=O)c2cc3ccccc3o2)cc1S(=O)(=O)N(C)C | 0.3 | 72* | 49 | 67* | 46
Cn1cc(C(=O)N/N=C/c2c(O)ccc3ccccc23)ccc1=O | 1 | 4 | 32 | 29 | 25
COc1ccc(C=Nc2cccc3c(=O)[nH][nH]c(=O)c23)c2ccccc12 | 1.1 | -9 | 2 | 2 | x
CC1(C)NC(C(=O)O)Cc2c1[nH]c1ccccc21 (configuration not stated) | 0.9 | 6 | -4 | -1 | 6
Cc1ccc2nc(-c3cccc(N)c3)oc2c1 | 0.1 | 93* | 76* | 74* | 75*
O=c1c(-c2ccc3c(c2)OCCO3)coc2cc(O)cc(O)c12 | 0.4 | 62* | 34 | 32 | 36
CCOc1cc(S(=O)(=O)NCc2ccccc2)ccc1F | 1 | -4 | 6 | -8 | -5
Nc1ccc(-c2nc3ccccc3o2)cc1 | x | x | x | 20 | x
CC(=O)N1C(O)CC(C)N1c1ccccc1 (configuration not stated) | 1 | 0 | 8 | -10 | x

Bioassay records (PubChem)
